Reference: article PMC7807167 (Methods (San Diego, Calif.), 2021)
Where two headings read alike, the source gives them in different places.

Key:
SARS-CoV-2/MT020880 [1] = type: cell-based; conditions: for IC50_Viral Entry blocking assay: ‘Very wide’ = some activity at high concentrations too staggering to plot
SARS-CoV-2/MT020880 [2] = type: cell-based; conditions: for IC-50_Viral Spread assay: ‘Very wide’ = some activity at high concentrations too staggering to plot
SARS-CoV-2 = type: cell-based; conditions: for inhibitory activity against SARS-CoV-2: concentration range tested; for anti-SARS-CoV-2 activity at 25 µM: Fig 6, Fig 7
ATCC Vero E6 cells = conditions: for Cytotoxicity: Vero E6, tested range up to 50 μM
3CLpro [3] = biological target: T1, 3CLpro (Severe acute respiratory syndrome coronavirus 2, UniProt P0DTD1); assay: Preliminary compound screening for 3CLpro inhibitors; type: biochemical, SARS-CoV-2; conditions: four concentrations, 1–50 µM, 3CLpro 0.4 µM, TVLQ-AMC 40 µM
Method in brief: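 Duplicate wells, 25 °C. Test compound (1–50 µM) or DMSO (0 µM) preincubated about 5 min with 3CLpro (0.4 µM) in Tris-HCl pH 7.3, 1 mM EDTA. Started with TVLQ-AMC (40 µM), shaken 5 s, emission 440 nm (excitation 364 nm) read 1 min–3 h. Controls: 6–8 DMSO wells, 2 no-enzyme wells. Two replicate screens; emission normalized to 0 µM at 3 h.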

3CLpro [4] = biological target: T1, 3CLpro; assay: 3CLpro enzyme inhibition assay; type: biochemical, SARS-CoV-2
Method in brief: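 Inhibitor (0–1000 µM) preincubated about 5 min with 3CLpro (0.4 µM) in Tris-HCl pH 7.3, 1 mM EDTA, triplicate, 25 °C. Started with TVLQ-AMC (40 µM) at fixed concentration, shaken 5 s. Fluorescence (excitation 364 nm) read continuously over time.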

Row | Compound | IC50_Viral Entry blocking assay (SARS-CoV-2/MT020880 [1]) | IC-50_Viral Spread assay (SARS-CoV-2/MT020880 [2]) | inhibitory activity against SARS-CoV-2 (SARS-CoV-2) | Cytotoxicity (ATCC Vero E6 cells) | activity in 3CLpro screening (rate of substrate cleavage) (3CLpro [3]) | IC50 (3CLpro [4]) | anti-SARS-CoV-2 activity at 25 µM (SARS-CoV-2) | Percent inhibition at 50 µM (SARS-CoV-2/MT020880 [1]; viral entry assay, 50 µM) | Percent inhibition at 50 µM (SARS-CoV-2/MT020880 [2]) | concentration with high cytotoxicity (ATCC Vero E6 cells; ATCC E6 Vero cells, number of nuclei counted)
1 | OC[C@H]1O[C@@H](O[C@@H]2[C@@H](CO)OC(O)(CO)[C@H]2O)[C@H](O)[C@@H](O)[C@H]1O (mixture of isomers) [Lactulose] | nil | nil | no observed inhibitory activity | Nontoxic within tested conc. range | – | – | – | – | – | –
2 | NCC[C@H](O)C(=O)N[C@@H]1C[C@H](N)[C@@H](O[C@H]2O[C@H](CN)[C@@H](O)[C@H](O)[C@H]2O)[C@H](O)[C@H]1O[C@H]1O[C@H](CO)[C@@H](O)[C@H](N)[C@H]1O [Amikacin hydrate] | (Very wide) | (Very wide) | – | Nontoxic within tested conc. range | – | – | – | – | – | –
3 | [H]/N=C(/N)SCCCn1cc(C2=C(c3cn(C)c4ccccc34)C(=O)NC2=O)c2ccccc21 [Bisindolylmaleimide IX] | – | – | – | Nontoxic within tested conc. range | significant activity | 114 ± 5.2 µM | – | – | – | –
4 | O=C(CCCN1CCC(O)(c2ccc(Cl)cc2)CC1)c1ccc(F)cc1 [Haloperidol] | – | – | – | Non-toxic within tested conc. range | very mild activity | – | 9.8% | – | – | –
5 | COCC(=O)Nc1c(I)c(C(=O)NCC(O)CO)c(I)c(C(=O)N(C)CC(O)CO)c1I (stereo not shown) [Iopromide] | nil | nil | no observed inhibitory activity | Nontoxic within tested conc. range | – | – | – | – | – | –
6 | NC[C@@H]1O[C@H](O[C@H]2[C@@H](O)[C@H](O[C@@H]3[C@@H](O)[C@H](N)C[C@H](N)[C@H]3O[C@H]3O[C@H](CO)[C@@H](O)[C@H](O)[C@H]3N)O[C@@H]2CO)[C@H](N)[C@@H](O)[C@@H]1O [Paromomycin] | – | (Very wide) | – | Nontoxic within tested conc. range | – | – | 2.3% | – | – | –
7 | C[C@@H]1O[C@@H](OC[C@H]2O[C@@H](Oc3c(-c4ccc(OCCO)c(OCCO)c4)oc4cc(OCCO)cc(O)c4c3=O)[C@H](O)[C@@H](O)[C@@H]2O)[C@H](O)[C@H](O)[C@H]1O [Troxerutin] | (Very wide) | (Very wide) | – | Nontoxic within tested conc. range | – | – | 2.8% | – | – | –
8 | Ivermectin | – | – | – | Toxic above 50 µM | – | – | – | 99% | 46% | > 16.67 µM
